Like-named read-outs stand apart in the source and are kept apart here. Marks after values point to notes of the source that are not given here. Where a SMILES comes first, the peptide text is derived from it. Bridges are numbered along the chain shown (N, C = ends). [ ]: non-standard residue; d: D form. βAla = NCCC(=O)O
Columns and labels:
[1] = assay type: in vivo, human; conditions: for Biological half-life (tumour): corrected for radioactive decay; for AUC24 (tumour): tumour uptake curve over 24 h; for Maximum uptake (mg CIGB-300): tumour uptake, two sites 0.5 ml each
In short: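 The first patient dose was 99mTc-labelled and injected at two equidistant points, ~2 cm deep (0.5 ml each). Whole-body gamma-camera images were taken at 10 min and 1, 2, 4, 8, 12, 24 h, with tumour static views at 3 and 24 h. Uptake was quantified by MIRD methodology, with tumour mass from baseline MRI. Half-life used decay-corrected fits, and AUC used mono/biexponential fits.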

[2] = Pharmacokinetics of unincorporated CIGB-300 in plasma; assay type: in vivo, human; conditions: both groups; highest levels only during the first hour after injection
[3] = Safety evaluation: local and systemic adverse events; assay type: in vivo, human; conditions: both groups
In short: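 Patients received 35 or 70 mg intralesionally once daily for three consecutive days at weeks 1, 3 and 5. Local and systemic adverse events and routine laboratory parameters were recorded. Systemic toxicity was followed for 24 h after each dose, with cardiovascular monitoring during injection and vital signs. The probability of exceeding 30% grade 3 events per group was estimated.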

histamine = test: Histamine levels in plasma; assay type: in vivo, human; conditions: both groups
In short: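 Stage IIB cervical carcinoma patients received 35 or 70 mg intralesionally. Plasma histamine was measured by commercial EIA before, immediately after, and 5, 15, 30 and 60 min after the first administration. Spearman rank correlation was run between histamine and plasma peptide concentration, and between histamine and allergic-reaction severity.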

B23/NPM = test: In situ B23/NPM expression in tumour biopsies by immunohistochemistry; assay type: in vivo, human
In short: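 Paraffin-embedded tumour biopsies were taken before and after the three treatment cycles. After deparaffinisation, sections were immunostained with a human B23/NPM monoclonal primary antibody and a commercial immunostaining kit, developed with peroxidase and counterstained with hematoxylin. Pre/post values were compared by paired Student's t-test or Wilcoxon test, chosen by the Shapiro–Wilk normality result.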

[4] = system: stage IIB cervical cancer; test: Therapeutic response by MRI; assay type: in vivo, human; conditions: 1-year follow-up
In short: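 MRI response was graded by RECIST before and after three peptide cycles, then quarterly for 1 year. Follow-up came after chemoradiotherapy: cisplatin 40 mg m−2 weekly for 6 weeks with 5040 cGy external beam in 28 fractions, then 2600 cGy intracavitary in four fractions. CT and abdominal/gynaecological ultrasonography were used to detect metastasis.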

[5] = assay type: in vivo, NIH nu/nu nude mice; conditions: 100 μg 99mTc-radiolabelled CIGB-300 intratumour in 0.2 or 0.5 ml PBS
In short: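 Female 6–8-week NIH nu/nu mice carried subcutaneous SiHa xenografts (5 × 10^6 cells, right inguinal flank). At 150 mm3, tumours received 100 μg 99mTc-labelled test compound in 0.025, 0.05, 0.2 or 0.5 ml PBS. Planar gamma-camera images were taken immediately and at 0.25, 1, 4, 24, 48 h. Tumour ROI signal was expressed as percent of the total initial image.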

[6] = system: human cervical cancer SiHa cells; test: Antitumour activity of different CIGB-300 regimens; assay type: in vivo, NIH nu/nu nude mice; conditions: 200 μg intratumoural per injection, tumour volume by caliper
[7] = 2 ml at a single tumour site, ref Soriano-García et al, 2013, cited from earlier work
[8] = system: high-grade squamous intraepithelial lesions; conditions: intralesional injections; ref Solares et al, 2009; cited from earlier work

In the case of CSCC[C@@H]1NC(=O)[C@H](Cc2c[nH]c3ccccc23)NC(=O)[C@@H](NC(=O)CCNC(=O)[C@H](CCC(N)=O)NC(=O)[C@@H]2CCCN2C(=O)[C@@H]2CCCN2C(=O)[C@H](CCCNC(=N)N)NC(=O)[C@H](CCCNC(=N)N)NC(=O)[C@H](CCCNC(=N)N)NC(=O)[C@H](CCC(N)=O)NC(=O)[C@H](CCCNC(=N)N)NC(=O)[C@H](CCCNC(=N)N)NC(=O)[C@H](CCCCN)NC(=O)[C@H](CCCCN)NC(=O)[C@H](CCCNC(=N)N)NC(=O)CN)CSSC[C@@H](C(=O)O)NC(=O)[C@H]([C@@H](C)O)NC(=O)CNC(=O)[C@H](CC(C)C)NC(=O)[C@H](Cc2c[nH]cn2)NC(=O)[C@H](CCCNC(=N)N)NC(=O)[C@@H]2CCCN2C(=O)[C@H](CO)NC1=O [CIGB-300] (H-GRKKRRQRRRPPQ[βAla]CWMSPRHLGTC-OH; disulfide 15-25; N-terminus and C-terminus assumed), the “Biological half-life (tumour)” value ([1]; group I 35 mg, N=6, mean±s.d.) is reported as 3.9±0.9 (2.6–5.5) h, the “Biological half-life (tumour)” value ([1]; group II 70 mg, N=7, mean±s.d.) is reported as 6.2±1.9 (3.5–10.1) h and the “Maximum uptake (mg CIGB-300 per g tumour)” value ([1]; group II 70 mg, tumour mass estimated by MRI, N=6, mean±s.d.) is reported as 1.1±0.8 (0.4–2.7) ^b mg g^−1. For the same molecule, the “Maximum tumour uptake, 70 mg compared with 35 mg” value ([1]; mean values, P=0.01) was “two-fold higher”, the “AUC24 (tumour)” value ([1]; group I 35 mg, N=6, mean±s.d.) was 132±72.2 (45.3–235) mg h and the “AUC24 (tumour)” value ([1]; group II 70 mg, N=7, mean±s.d.) was 385±167 (90.3–646) mg h. The “Maximum uptake (mg CIGB-300)” value ([1]; group I 35 mg intralesional, N=6, mean±s.d.) was 16.1±8.9 (3.8–27.2) mg, the “Maximum uptake (mg CIGB-300)” value ([1]; group II 70 mg intralesional, N=7, mean±s.d.) was 31.3±12.9 (9.9–48.7) mg and the “CIGB-300 levels in blood over time” value [2] was “near undetectable after 8 h”. For the same molecule, the “Blood counts and serum chemistry values, baseline vs post-treatment” value [3] was “no differences”, the “Time to return of plasmatic histamine to normal levels (1 ng ml^−1)” value (histamine; after first injection, rapid increase first) was 15 min and the “Overall histamine median when grade 1 allergic-like events occurred” value (histamine; plasma) was 0.7 ng/mL. The “Overall histamine median when grade 2 allergic-like events occurred” value (histamine; plasma) was 3.5 ng/mL, the “B23/nucleophosmin expression at the nucleoplasm” value (B23/NPM; after CIGB-300 treatment) was “not considerably modified” and the “Patients with reduced nucleolar B23/NPM expression after CIGB-300 treatment” value (B23/NPM; evaluated patients of both groups) was 10 out of the 12. For the same molecule, the “Levels of in situ B23/NPM in tumour biopsies, post CIGB-300” value (B23/NPM; group I (35 mg), N=6, mean±s.d., baseline 56.0±17.6, Student's t-test p 0.14) was 36.4±18.9, the “Deaths because of disease progression, whole trial” value ([4]; both groups) was “four” and the “Deaths because of disease progression, group I” value ([4]; group I (35 mg)) was “three”. The “CIGB-300 tumour uptake, higher injection volume” value [5] was “worse tumour uptake”, the “Three cycles of three consecutive daily injections” value [6] was “minimal frequency required to reduce tumour growth” and the Maximum tumour uptake ([7]; 35 mg) was 14.9 ± 6.4 mg. For the same molecule, the Maximum tumour uptake ([7]; 70 mg) was 10.4 ± 8.3 mg, the “Patients with full histological regression” value [8] was 19% and the “Patients with significant colposcopic response” value [8] was 90%. The “Previously positive patients with negative human papillomavirus DNA” value [8] was 48%.
